Assay results: PMC6800637 (Cell chemical biology, 2019)
Read-outs that look alike come from different tables or passages of the source.

Legend:
[1] = test system: MDA-MB-231 cells
[2] = test system: NRF2; assay: ARE-luciferase NRF2 activation assay; type: cell-based; details: for Max. induction (fold): ARE-luciferase relative to vehicle control, MDA-MB-231
[3] = test system: NRF2; assay: Real-time qRT-PCR of NRF2 and downstream genes; type: cell-based; details: MDA-MB-231, 16 hours
Summary of the method: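 MDA-MB-231 cells (6×10^5 per 35 mm dish) were treated 24 h after seeding with test compound for 16 h. Total RNA was TRIzol-extracted, and 1 µg was reverse-transcribed with M-MLV RT. SYBR Green qPCR: 95 °C 4 min, then 45 cycles of 95 °C 10 s and 60 °C 30 s. Values are normalised to GAPDH with untreated set to 1. Three runs in duplicate, mean ± SD, Student t-test.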

[4] = test system: KEAP1; assay: NRF2 immunoblot in KEAP1-WT and KEAP1-/- cells; type: cell-based; details: for level of NRF2 in KEAP1-/- cells: KEAP1-/- MDA-MB-231, four hours; for level of NRF2 in WT cells: KEAP1-WT MDA-MB-231, four hours
[5] = test system: NRF2; assay: Immunoblot of NRF2 and downstream genes; type: cell-based; details: for protein level of NRF2 and downstream target genes AKR1C1, NQO-1, HO-1, GCLM: MDA-MB-231, indicated doses, 16 hours
Summary of the method: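 MDA-MB-231 cells were seeded at 6×10^5 per 35 mm dish and treated 24 h later with test compound. Treatment was either a dose series for 16 h, or 2.33 or 71.5 µM (per compound) for a time course up to 48 h. Lysates were made in Laemmli buffer, boiled 5 min and run on SDS-PAGE, then immunoblotted for NRF2, AKR1C1, NQO1, HO-1 and GCLM. Done in triplicate.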

[6] = test system: KEAP1-WT; assay: Dual luciferase reporter assay and immunoblot, KEAP1-WT re-expressed; type: cell-based; details: KEAP1-/- MDA-MB-231 + KEAP1-WT, at EC50, 16 hours
Summary of the method: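 KEAP1−/− MDA-MB-231 cells (CRISPR-Cas9) were co-transfected with a KEAP1-WT expression vector plus NQO1-ARE firefly and TK-Renilla luciferase reporters. After 24 h, cells were treated with test compound for 16 h; controls were SFN (2 µM) and NaAsO2 (1 µM). Firefly activity is reported relative to Renilla (dual-luciferase), with an NRF2/KEAP1 immunoblot normalised to GAPDH. Mean ± SD of three independent experiments.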

[7] = test system: NRF2; assay: NRF2 protein half-life; type: cell-based
[8] = test system: KEAP1-C151S; assay: Dual luciferase reporter assay and immunoblot, KEAP1-C151S re-expressed; type: cell-based; details: for KEAP1-Cys151 dependence of NRF2 activation: KEAP1-WT versus KEAP1-C151S, dual luciferase and immunoblot; for firefly luciferase induction in the presence of KEAP1-C151S: KEAP1-/- MDA-MB-231 + KEAP1-C151S, 5 at EC50, As 1 µM, 16 hours
[9] = test system: NRF2; assay: NRF2 ubiquitination assay; type: cell-based; details: MDA-MB-231 transfected with NRF2 and HA-Ubiquitin, 3 2.33 µM, 5 71.5 µM, 4 hours
[10] = induction of ARE-luciferase, MDA-MB-231, 16 hours
[11] = MDA-MB-231 ARE-luciferase cell line, 48 h, MTT
[12] = MDA-MB-231, 71.5 µM, cycloheximide

Row | Compound | LD50 [48 h] [1] [µM] | Max. induction (fold) [2] [fold] | EC50 [2, 10] [µM] | LD50 [48 h] [1, 11] [µM] | EC50 ([2]; Homo sapiens, MDA-MB-231, 16 h) [µM] | also measured
1 | 1-O-Acetyl-15α-hydroxy-15-deoxy-methylgeopyxin A [Compound 14] | 123.63 ± 3.89 | 4.2 | 54.5 ± 5.1 | – | – | –
2 | 15α-Hydroxy-15-deoxy-methylgeopyxin A [Compound 13] | >128 | 1.9 | 73.1 ± 0.87 | – | – | –
3 | 16,17-dihydrogeopyxin A [Compound 16] | >128 | 1.6 | 70.4 ± 5.12 | – | – | –
4 | 16,17-epoxymethylgeopyxin A [Compound 15] | 115.11 ± 3.57 | 3.5 | 26.8 ± 4.08 | – | – | –
5 | C=C1C(=O)[C@]23C[C@H]1CC[C@H]2[C@]1(C)[C@@H](O)CC[C@@](C)(C(=O)O)[C@H]1C[C@@H]3O [Compound 1, geopyxin A] | – | 2.1 | – | 60.36 ± 1.18 | 4.44 ± 0.41 | –
6 | C=C1C(=O)[C@]23C[C@H]1CC[C@H]2[C@]1(C)C(=O)CC[C@@](C)(C(=O)O)[C@H]1C[C@@H]3O [Compound 3, geopyxin C] | – | 2.1 | 2.33 ± 0.35 | 51.29 ± 1.23 | – | mRNA level of NRF2 [3]: remained unchanged; mRNA levels of the downstream genes [3]: increased in a dose dependent manner; level of NRF2 in KEAP1-/- cells [4]: failed to further activate; level of NRF2 in WT cells [4]: dose-dependent activation; time of peak NRF2 protein level ([5]; MDA-MB-231, 2.33 µM 3): 4 h; protein level of NRF2 and downstream target genes AKR1C1, NQO-1, HO-1, GCLM [5]: dose dependent increases; firefly luciferase induction in the presence of KEAP1-WT [6]: induced; half-life of NRF2 ([7]; MDA-MB-231, at EC50, cycloheximide, in words): increased the half-life; KEAP1-Cys151 dependence of NRF2 activation [8]: Cys151 dependent; ubiquitylation of NRF2 [9]: largely fails to be ubiquitylated
7 | C[C@]12[C@@H]3CC[C@@H]4C[C@]3(C(=O)[C@@H]4CO)[C@@H](O)C[C@@H]1[C@](C)(C(=O)O)CC[C@@H]2O [Compound 5, geopyxin F] | >128 | 3.0 | 71.5 ± 5.8 | – | – | cellular toxicity [1]: no cellular toxicity; mRNA level of NRF2 [3]: remained unchanged; mRNA levels of the downstream genes [3]: increased in a dose dependent manner; level of NRF2 in KEAP1-/- cells [4]: failed to further activate; level of NRF2 in WT cells [4]: dose-dependent activation; time course of NRF2 protein level ([5]; MDA-MB-231, 71.5 µM 5): continues to steadily rise all the way up to 48 hours; protein level of NRF2 and downstream target genes AKR1C1, NQO-1, HO-1, GCLM [5]: dose dependent increases; firefly luciferase induction in the presence of KEAP1-WT [6]: induced; half-life of NRF2 [7]: increased the half-life; increase of half-life of NRF2 relative to compound 3 [7, 12]: more than 2 times; increase of half-life of NRF2 relative to untreated cells [7, 12]: more than 3 times; firefly luciferase induction in the presence of KEAP1-C151S [8]: induction; KEAP1-Cys151 dependence of NRF2 activation [8]: independent of KEAP1-Cys151; ubiquitylation of NRF2 [9]: largely fails to be ubiquitylated
8 | C=C1C(=O)[C@]23C[C@H]1CC[C@H]2[C@]1(C)[C@@H](O)CC[C@@](C)(C(=O)OC)[C@H]1C[C@@H]3O [Compound 6, methylgeopyxin A] | – | 2.2 | – | 8.69 ± 0.93 | 2.32 ± 0.17 | –
9 | O=[As][O-].[Na+] [NaAsO2, Sodium (meta)arsenite, reference compound] | – | – | – | – | – | firefly luciferase induction in the presence of KEAP1-C151S [8]: induction
10 | C[S+]([O-])CCCCN=C=S (centres unmarked) [SFN, sulforaphane, reference compound] | – | 1.9 | – | – | 0.97 ± 0.18 | LD50 [48 h] ([1]; human, 48 h): 46.2 µM; ubiquitylation of NRF2 [9]: largely fails to be ubiquitylated
11 | CC(C)(C)c1cc(O)ccc1O [tBHQ, tert-butylhydroquinone, reference compound] | – | 2.2 | – | 85.1 | 2.43 ± 0.34 | –
